Molecules are shown by their SMILES. Calls of active or inactive are those of the source. No cut-off for these calls is given here. Non-standard residues stand in square brackets, D forms with d. Residues, ends and D or L forms follow the SMILES beside them. 2Nal = N[C@@H](Cc1ccc2ccccc2c1)C(=O)O

The target of data set [1] is T1, Scaffold protein ILK (Homo sapiens) (UniProt Q13418).
T1 sequence (whole entry): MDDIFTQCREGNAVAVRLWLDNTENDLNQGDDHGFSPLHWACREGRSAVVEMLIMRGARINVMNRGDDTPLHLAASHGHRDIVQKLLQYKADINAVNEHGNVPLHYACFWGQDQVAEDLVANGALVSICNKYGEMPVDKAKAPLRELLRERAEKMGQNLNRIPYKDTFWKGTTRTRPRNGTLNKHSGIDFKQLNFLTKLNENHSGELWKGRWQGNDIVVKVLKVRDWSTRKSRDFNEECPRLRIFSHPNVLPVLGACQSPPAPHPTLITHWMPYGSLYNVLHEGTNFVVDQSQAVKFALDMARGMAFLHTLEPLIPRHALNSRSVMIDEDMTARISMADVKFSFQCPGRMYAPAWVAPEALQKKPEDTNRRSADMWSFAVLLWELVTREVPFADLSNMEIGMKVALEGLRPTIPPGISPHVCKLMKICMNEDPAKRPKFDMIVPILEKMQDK
Kind of data set: Induction of ILK (unknown origin).

Data set [2] concerns the target T1, Scaffold protein ILK (Homo sapiens). Kind of data set: Inhibition of ILK (unknown origin).
Data set [3] concerns Mesangial cell. Kind of data set: Induction of F-actin polymerization in human mesangial cells assessed as increase in F-actin levels measured after 24 hrs by Alexa 568-phalloidin based confocal microscopy. The essentials:
(§1)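 Human mesangial cells incubated 24 h with compound at 50 μM, or with buffer as control. Cells stained with Alexa 568 phalloidin and F-actin examined by confocal microscopy. F-actin amount measured in three independent assays; mean ± SEM expressed as percent of control values; p < 0.05 vs control.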

In data set [4] the test system is Mesangial cell. The data set is described as follows: Induction of F-actin polymerization in human mesangial cells ILK siRNA assessed as increase in phalloidin content at 50 uM measured after 24 hrs by Alexa 568-phalloidin based confocal microscopy relative to control. Conditions: filed as activator. The essentials:
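Human mesangial cells transfected with ILK siRNA, or scrambled siRNA as transfection control; cells then held in buffer (control) or compound at 50 μM for 24 h. Stained with Alexa 568 phalloidin and imaged by confocal microscopy. F-actin quantified in three independent assays; mean ± SEM as percentage vs control, p < 0.05 vs control.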

Data set [5] in a line: Cytotoxicity against human mesangial cells assessed as reduction in cell viability at 1 to 100 uM incubated for 24 hrs by MTT assay. Type of data set: cell-based. Conditions: dose 1-100 µM. A general note: Formazan colour is commonly taken as a measure of viable cells.
Data set [6] relates to Mesangial cell. Kind of data set: Induction of F-actin polymerization in human mesangial cells assessed as F-actin levels at 50 uM measured after 24 hrs by Alexa 568-phalloidin based confocal microscopy. The conditions noted are these: filed as activator. In a few lines:
as §1

Data set [7] concerns the target T1, Scaffold protein ILK (Homo sapiens). The data set is described as follows: Modulation of ILK in human mesangial cells assessed as reduction in AKT phosphorylation at Ser473 residue at 50 uM measured upto 90 mins by Western blot analysis. Format: cell-based. The conditions noted are these: Mesangial cell, time min <=90. For orientation: In western blotting, separated proteins are transferred to a membrane and probed.

The target is the same in data set [8]. The data set is described as follows: Modulation of ILK in human mesangial cells assessed as reduction in GSK-3beta phosphorylation at ser9 residue at 50 uM measured upto 90 mins by Western blot analysis. Type of data set: cell-based. The conditions noted are these: Mesangial cell, time min <=90.

`COC(=O)[C@H](C)NC(=O)[C@H](Cc1ccccc1)NC(=O)[C@H](Cc1ccc(O)cc1)NC(C)=O` (Ac-Tyr-Phe-Ala-OMe): in data set [1], the outcome was inactive.

`COC(=O)[C@H](CO)NC(=O)[C@H](Cc1ccc2ccccc2c1)NC(=O)[C@H](Cc1ccc(O)cc1)NC(C)=O` (Ac-Tyr-[2Nal]-Ser-OMe): the outcome in data set [1] was inactive. Also, in data set [2], the inhibition entry is “Active”.

As to `COC(=O)[C@@H](NC(=O)[C@H](Cc1ccc2ccccc2c1)NC(=O)[C@H](Cc1ccc(O)cc1)NC(C)=O)C(C)C` (Ac-Tyr-[2Nal]-Val-OMe), in data set [1], the result was inactive. Also, in data set [2], the inhibition entry was “Active”.

On to `COC(=O)[C@H](CO)NC(=O)[C@H](Cc1ccccc1)NC(=O)[C@H](Cc1ccc(O)cc1)NC(C)=O` (Ac-Tyr-Phe-Ser-OMe), for which the outcome in data set [1] was inactive.

Turning to `CC(=O)N[C@@H](Cc1ccc(O)cc1)C(=O)N[C@@H](Cc1ccccc1)C(=O)N[C@H](C(=O)O)C(C)C` (Ac-Tyr-Phe-Val-OH), the result (in data set [1]; in the data set on Mesangial cell [3]) was inactive.

`COC(=O)[C@@H](NC(=O)[C@H](C)NC(=O)[C@H](Cc1ccc(O)cc1)NC(C)=O)C(C)C` (Ac-Tyr-Ala-Val-OMe): the outcome in data set [1] was inactive.

`COC(=O)[C@@H](NC(=O)[C@H](Cc1ccccc1)NC(=O)[C@H](C)NC(C)=O)C(C)C` (Ac-Ala-Phe-Val-OMe): the Activity in the data set on Mesangial cell [4] is 59%; in data set [5] it was “Non-Toxic”. Besides, the outcome in data set [1] was inactive.

On to `COC(=O)[C@@H](NC(=O)[C@H](Cc1ccccc1)NC(=O)[C@H](Cc1ccc(O)cc1)NC(C)=O)C(C)C` (Ac-Tyr-Phe-Val-OMe), for which the Activity is 100% in the data set on Mesangial cell [4] and “Non-Toxic” in data set [5]. In addition, the outcome in data set [1], in data set [7] and in data set [8] was inactive. In the data set with Mesangial cell [6], the outcome was Active.

The record behind these values is ChEMBL document CHEMBL4825777, “Tripeptides as Integrin-Linked Kinase Modulating Agents Based on a Protein-Protein Interaction with α-Parvin” (ACS Med Chem Lett, 2021).
